In general, inhibition refers to the percentage by which the read-out fell short of the control. What is called IC50 is the concentration at which inhibition is half-maximal.

In data set [1] the test system is RAW264.7. Put plainly: Antiinflammatory activity in mouse RAW264.7 cells assessed as inhibition of LPS-induced TNF alpha production at 10 uM after 2 hrs by ELISA. In kind it is functional. The note with it: for inhibition at 10 µM: RAW264.7, 2 h. In short, it runs like this: (§1)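 RAW 264.7 cells were grown in DMEM with 10% heat-inactivated FBS and penicillin/streptomycin at 37 °C with 5% CO2, plated at 4.0 × 10^5/plate overnight, and pretreated for 2 h with compound at 10 µM (DMSO stock; vehicle control). LPS (0.5 µg/ml) was added for 22 h. TNF-α and IL-6 in the medium were measured by ELISA, normalized to cell protein, and expressed as % of LPS control. Values are mean ± SE of 3–5 independent experiments.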
(In an ELISA, binding on a coated surface is turned into a signal by an enzyme label.)

Data set [2] deals with RAW264.7. Kind of data set: Antiinflammatory activity in mouse RAW264.7 cells assessed as inhibition of LPS-induced IL-6 production at 10 uM after 2 hrs by ELISA. The class given is functional. The note with it: for inhibition at 10 µM: RAW264.7, 2 h. In short, it runs like this:
as §1

Data set [3] deals with RAW264.7. Put plainly: Antiinflammatory activity in mouse RAW264.7 cells assessed as inhibition of LPS-induced TNF alpha production after 2 hrs by ELISA. To be noted: RAW264.7, 2 h. The class given is functional, cell-based.
The subject of data set [4] is RAW264.7. Kind of data set: Antiinflammatory activity in mouse RAW264.7 cells assessed as inhibition of LPS-induced IL-6 production at 1 to 20 uM after 2 hrs by ELISA. In kind it is functional, cell-based. A digest of the protocol: (§2)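 Murine RAW 264.7 cells were plated at 4.0 × 10^6/plate overnight (37 °C, 5% CO2) and pretreated for 2 h with compound at 1, 2.5, 5.0, 10 and 20 µM. LPS at 0.5 µg/ml followed for 22 h. Media TNF-α and IL-6 were measured by ELISA, normalized to total cell-lysate protein, and given as % of LPS control. Values are mean ± SE of 3–5 independent experiments.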

Data set [5] concerns RAW264.7. Put plainly: Antiinflammatory activity in mouse RAW264.7 cells assessed as inhibition of LPS-induced TNF alpha production at 1 to 20 uM after 2 hrs by ELISA. In kind it is functional, cell-based. A digest of the protocol:
as §2

Data set [6] deals with RAW264.7. Kind of data set: Cytotoxicity against mouse RAW264.7 cells. The class given is cell-based.
The test system of data set [7] is RAW264.7. Put plainly: Antiinflammatory activity in mouse RAW264.7 cells assessed as inhibition of LPS-induced IL-6 production after 2 hrs by ELISA. The class given is functional, cell-based. The note with it: RAW264.7, 2 h.

Active and inactive are the calls of the source. The calls are words filed in the database; no cut-off is given here. Some results are limits rather than exact numbers.

Regarding `COc1cccc(/C=C2\CC/C(=C\c3cccc(OC)c3O)C2=O)c1O`, the inhibition entry with RAW264.7 [1] and in the data set with RAW264.7 [2] was “Active” throughout.

In the case of `CCOc1ccc(Br)cc1/C=C1\CC/C(=C\c2cc(Br)ccc2OCC)C1=O`, the inhibition entry in the data set on RAW264.7 [1] and in the data set on RAW264.7 [2] was “Active” in each case.

`O=C1/C(=C/c2c(F)cccc2C(F)(F)F)CC/C1=C\c1c(F)cccc1C(F)(F)F`: the inhibition at 10 µM with RAW264.7 [1] is > 20%. Further, in the data set on RAW264.7 [2], the inhibition result is “Active”.

With `COc1cc(OC)c(OC)cc1/C=C1\CCC/C(=C\c2cc(OC)c(OC)cc2OC)C1=O`, the inhibition entry in the data set on RAW264.7 [1] and with RAW264.7 [2] was “Active” throughout.

As to `O=C(/C=C/c1c(F)cccc1C(F)(F)F)/C=C/c1c(F)cccc1C(F)(F)F`, the inhibition entry in the data set on RAW264.7 [1] is “Active”. For the same compound, in the data set with RAW264.7 [2], the inhibition at 10 µM was determined as 30%.

As for `COc1cc(/C=C/C(=O)CC(=O)/C=C/c2ccc(O)c(OC)c2)ccc1O` [CURCUMIN], the inhibition at 10 µM amounted to 35.6% with RAW264.7 [1] and 75.7% with RAW264.7 [2].

Consider `O=C(/C=C/c1ccc(N2CCOCC2)cc1)/C=C/c1ccc(N2CCOCC2)cc1`, for which the inhibition at 10 µM with RAW264.7 [1] was > 20%; in the data set with RAW264.7 [2] it was 50%.

In the case of `O=C1/C(=C/c2ccc(N3CCCCC3)cc2)CC/C1=C\c1ccc(N2CCCCC2)cc1`, the inhibition at 10 µM with RAW264.7 [1] came to 20%. Further, the inhibition result with RAW264.7 [2] is “Active”.

As for `COc1ccc(F)c(/C=C2\CC/C(=C\c3cc(OC)ccc3F)C2=O)c1`, the inhibition result with RAW264.7 [1] is “Active”. Besides, the inhibition at 10 µM in the data set on RAW264.7 [2] is 30%.

As for `O=C1/C(=C/c2ccc(C(F)(F)F)cc2F)CCC/C1=C\c1ccc(C(F)(F)F)cc1F`, the inhibition entry in the data set with RAW264.7 [1] and with RAW264.7 [2] was “Active” in each case.

In the case of `Cc1cc(N(CCCl)CCCl)ccc1/C=C1\CC/C(=C\c2ccc(N(CCCl)CCCl)cc2C)C1=O`, the inhibition entry in the data set on RAW264.7 [1] is “Active”. In addition, the inhibition at 10 µM in the data set with RAW264.7 [2] stood at 30%.

As to `O=C1/C(=C/c2ccc(N3CCOCC3)cc2)CC/C1=C\c1ccc(N2CCOCC2)cc1`, the inhibition result with RAW264.7 [1] and in the data set with RAW264.7 [2] was “Active” each time.

As to `O=C1/C(=C/c2cccc(C(F)(F)F)c2F)CC/C1=C\c1cccc(C(F)(F)F)c1F`, the inhibition result in the data set with RAW264.7 [1] and with RAW264.7 [2] was “Active” each time.

For the compound `O=C1/C(=C/c2ccc(N3CCOCC3)cc2)CCC/C1=C\c1ccc(N2CCOCC2)cc1`, the inhibition entry in the data set with RAW264.7 [1] and with RAW264.7 [2] was “Active” each time.

`O=C1/C(=C/c2c(F)cccc2C(F)(F)F)CCC/C1=C\c1c(F)cccc1C(F)(F)F`: the inhibition result in the data set on RAW264.7 [1] and in the data set on RAW264.7 [2] was “Active” in each case.

For `CCN(CC)c1ccc(/C=C2\CC/C(=C\c3ccc(N(CC)CC)cc3)C2=O)cc1`, the inhibition at 10 µM with RAW264.7 [1] is 67.5%; in the data set on RAW264.7 [2], 92.7%. The figures for the IC50 in the data set with RAW264.7 [3] and with RAW264.7 [7] were 16.4 µM and 1.07 µM, respectively. Besides, the inhibition result with RAW264.7 [4] and in the data set on RAW264.7 [5] was “Dose-dependent effect” each time. The Activity result in the data set on RAW264.7 [6] is “Non-toxic”.

With `Cc1cc(N(CCCl)CCCl)ccc1/C=C1\CCC/C(=C\c2ccc(N(CCCl)CCCl)cc2C)C1=O`, the inhibition entry in the data set with RAW264.7 [1] and in the data set on RAW264.7 [2] was “Active” throughout.

Turning to `COc1cc(OC)c(OC)cc1/C=C/C(=O)/C=C/c1cc(OC)c(OC)cc1OC`, the inhibition at 10 µM in the data set with RAW264.7 [1] is > 20%. Besides, the inhibition result in the data set on RAW264.7 [2] is “Active”.

Turning to `COc1ccc(F)c(/C=C2\CCC/C(=C\c3cc(OC)ccc3F)C2=O)c1`, the inhibition at 10 µM with RAW264.7 [1] is 20%. Further, the inhibition result in the data set with RAW264.7 [2] is “Active”.

With `CCOC(OCC)c1cccc(/C=C2\CC/C(=C\c3cccc(C(OCC)OCC)c3)C2=O)c1`, the inhibition result with RAW264.7 [1] and in the data set with RAW264.7 [2] was “Active” each time.

As for `O=C1/C(=C/c2ccc(N3CCCCC3)cc2)CCC/C1=C\c1ccc(N2CCCCC2)cc1`, the inhibition entry with RAW264.7 [1] and in the data set on RAW264.7 [2] was “Active” throughout.

As to `COc1ccc(/C=C/C(=O)/C=C/c2ccc(OC)cc2F)c(F)c1`, the inhibition at 10 µM in the data set on RAW264.7 [1] was 20%; in the data set with RAW264.7 [2], 51.1%.

As for `COc1ccc(/C=C2\CC/C(=C\c3ccc(OC)cc3F)C2=O)c(F)c1`, the inhibition at 10 µM in the data set with RAW264.7 [1] was found to be 20%. For the same compound, the inhibition result with RAW264.7 [2] is “Active”.

For the compound `O=C1/C(=C/c2cccc(C(F)(F)F)c2F)CCC/C1=C\c1cccc(C(F)(F)F)c1F`, in the data set on RAW264.7 [1], the inhibition at 10 µM was > 20%. Also, in the data set with RAW264.7 [2], the inhibition result was “Active”.

`COc1cccc(/C=C/C(=O)/C=C/c2cccc(OC)c2O)c1O`: the inhibition entry in the data set on RAW264.7 [1] and with RAW264.7 [2] was “Active” each time.

`CCOc1ccc(Br)cc1/C=C/C(=O)/C=C/c1cc(Br)ccc1OCC`: the inhibition result in the data set on RAW264.7 [1] and in the data set on RAW264.7 [2] was “Active” in each case. Also, the results for the IC50 with RAW264.7 [3] and with RAW264.7 [7] were 6.28 µM and 3.64 µM, respectively. Also, the inhibition result in the data set on RAW264.7 [4] and in the data set on RAW264.7 [5] was “Dose-dependent effect” in each case. In addition, the Activity entry in the data set on RAW264.7 [6] was “Non-toxic”.

With `COc1cc(OC)c(OC)cc1/C=C1\CC/C(=C\c2cc(OC)c(OC)cc2OC)C1=O`, the inhibition entry in the data set with RAW264.7 [1] and in the data set on RAW264.7 [2] was “Active” in each case.

In the case of `CCN(CC)c1ccc(/C=C/C(=O)/C=C/c2ccc(N(CC)CC)cc2)cc1`, in the data set with RAW264.7 [1], the inhibition result was “Active”. The inhibition at 10 µM in the data set with RAW264.7 [2] stood at 50%.

As to `Cc1cc(N(CCCl)CCCl)ccc1/C=C/C(=O)/C=C/c1ccc(N(CCCl)CCCl)cc1C`, the inhibition at 10 µM amounted to 20% in the data set on RAW264.7 [1] and 30% in the data set on RAW264.7 [2].

As to `O=C1/C(=C/c2ccc(C(F)(F)F)cc2F)CC/C1=C\c1ccc(C(F)(F)F)cc1F`, the inhibition entry in the data set with RAW264.7 [1] and in the data set with RAW264.7 [2] was “Active” throughout.

For the compound `O=C(/C=C/c1ccc(N2CCCCC2)cc1)/C=C/c1ccc(N2CCCCC2)cc1`, in the data set with RAW264.7 [1], the inhibition entry is “Active”. For the same compound, the inhibition at 10 µM in the data set with RAW264.7 [2] amounted to 50%.

`CCOc1ccc(Br)cc1/C=C1\CCC/C(=C\c2cc(Br)ccc2OCC)C1=O`: the inhibition entry in the data set with RAW264.7 [1] and in the data set with RAW264.7 [2] was “Active” each time.

As to `O=C1/C(=C/c2ccc(C(F)(F)F)cc2C(F)(F)F)CCC/C1=C\c1ccc(C(F)(F)F)cc1C(F)(F)F`, the inhibition at 10 µM in the data set with RAW264.7 [1] is 20%. Also, the inhibition entry in the data set with RAW264.7 [2] was “Active”.

Consider `CCN(CC)c1ccc(/C=C2\CCC/C(=C\c3ccc(N(CC)CC)cc3)C2=O)cc1`, for which the inhibition result in the data set on RAW264.7 [1] and with RAW264.7 [2] was “Active” each time.

The values above are taken from ChEMBL document CHEMBL1629490, “Synthesis and anti-inflammatory evaluation of novel mono-carbonyl analogues of curcumin in LPS-stimulated RAW 264.7 macrophages” (Eur J Med Chem, 2010).
